This excerpt belongs to a sample that is enriched for hits.
KDM4C inh: inhibitors of human demethylase GASC-1 KDM4C; Q9H3R0; GST-KDM4C 2-372, H3K9me3 peptide, LANCE TR-FRET; inhibition, % at 12.5 µM; 0.15% of 96,000 active;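 active = mean replicate inhibition above about 25%, with at least 55% of replicates also reaching it, limit read from the data, passing the limit was not always enough; inconclusive = only one of those two conditions met; inactive = neither condition met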
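System: N-terminal GST-fused human GASC-1 (KDM4C) fragment, residues 2-372; amount: enzyme final amount 10 nM; incubation: reaction 30 min RT, detection step 1 h RT; medium: HEPES buffer, pH 7.5, plus ascorbate; technique: LANCE TR-FRET, Eu antibody, ULight-streptavidin, EDTA, ex 340 nm, em 618/671 nm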
IDH1 R132H inh: blocks human IDH1 R132H reductase activity; O75874; diaphorase/resazurin fluorescence, 60 min; inhibition, % at 10 µM; 0.18% of 70,000 active; in the data active = inhibition above about 34%; inconclusive = no clear call, values can overlap the other calls; inactive = below about 11%;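 also: 0% = DMSO and 100% = no enzyme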
Target sequence (O75874 whole entry R132H): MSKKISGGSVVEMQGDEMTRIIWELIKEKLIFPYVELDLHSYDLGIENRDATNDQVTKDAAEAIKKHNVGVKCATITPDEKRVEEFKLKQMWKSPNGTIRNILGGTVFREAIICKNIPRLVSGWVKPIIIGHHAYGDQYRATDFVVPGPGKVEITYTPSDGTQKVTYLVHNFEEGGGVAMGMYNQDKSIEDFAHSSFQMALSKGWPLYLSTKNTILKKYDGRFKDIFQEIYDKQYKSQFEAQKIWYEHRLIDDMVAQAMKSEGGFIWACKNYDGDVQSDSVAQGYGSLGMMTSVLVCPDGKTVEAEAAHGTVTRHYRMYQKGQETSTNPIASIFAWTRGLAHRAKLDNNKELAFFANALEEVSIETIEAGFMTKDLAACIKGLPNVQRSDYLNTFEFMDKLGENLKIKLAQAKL
T cruzi growth-1: inhibitors of T. cruzi proliferation; T. cruzi beta-gal in NIH3T3, GalScreen luminescence, 90 h; inhibition, % at 8.34 µM; 5.9% of 77,000 active;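 active = mean inhibition above about 93%, with at least 55% of replicates each passing it, limit read from the data, passing the limit was not always enough; inconclusive = only one of those two conditions holds; inactive = neither condition holds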
T cruzi growth-2: blocks T. cruzi growth in NIH3T3 host cells; shares compounds with T cruzi growth-1; AID 651739; T. cruzi beta-gal in NIH3T3, GalScreen luminescence, 90 h; 72% of 5,600 active; inhibition, % at 8.35 µM;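 active = mean replicate inhibition above about 95% and at least 55% of replicates individually reaching it, limit read from the data; inconclusive = only one of the two criteria is met; inactive = neither criterion is met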
T cruzi growth-3: inhibitors of T. cruzi proliferation; shares compounds with T cruzi growth-1; inhibition, % at 2.09 µM; T. cruzi beta-gal in NIH3T3, GalScreen luminescence, 90 h; 21% of 5,600 active;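 active = mean inhibition above about 95%, with at least 55% of replicates also reaching it, limit read from the data; inconclusive = meets just one of the two conditions; inactive = meets neither condition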;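 also: plate controls were neutral control median for no effect and positive control median for full effect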
3T3 cytotox: NIH/3T3 (mouse) viability loss; AID 651742; shares compounds with T cruzi growth-1; NIH/3T3 viability, CellTiter-Glo ATP luminescence, 90 h; 14% of 5,600 active; cytotoxicity (signal decrease), % at 8.35 µM;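 active = mean signal decrease across replicates above about 35% based on untreated-well scatter, with enough replicates individually passing, limit read from the data; inconclusive = no rule stated though some were filed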;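 also: 0% = median of neutral control wells and 100% = median of positive control wells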
3T3 cytotox 2: cytotoxicity in mouse NIH/3T3 fibroblasts; shares compounds with T cruzi growth-1; NIH/3T3 viability, CellTiter-Glo ATP luminescence, 90 h; inhibition, % at 24.9 µM; 56% of 5,600 active; AID 651744;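 active = mean loss of cell viability signal at or above a set limit, and enough replicates individually reaching it; inconclusive = meets only the mean limit or only the replicate share; inactive = meets neither condition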;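 also: 0% = median of neutral control wells and 100% = median of positive control wells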
The depositor's hits bear a star.

What do the screens show for `COc1ccc(CN(C)C[C@H]2Oc3ccc(NC(=O)C4CC4)cc3CC(=O)N([C@@H](C)CO)C[C@@H]2C)cc1`?
KDM4C inh: 0.1; IDH1 R132H inh: 1.6; T cruzi growth-1: 62.2

Results for CN1C[C@@H](O)COC[C@H]2O[C@H](CC(=O)NC3CCC3)CC[C@@H]21 ?
KDM4C inh: 1.6; T cruzi growth-1: -11.5

What do the screens show for `OC[C@H]1[C@@H](c2ccc(Br)cc2)[C@H]2CNCCCCN21`?
KDM4C inh: 10.4; T cruzi growth-1: -25.4

How did C[C@H](CO)N1C[C@H](C)[C@H](CN(C)Cc2ccncc2)Oc2ncc(C#Cc3ccc(C(F)(F)F)cc3)cc2C1=O do in these assays?
KDM4C inh: 1.4; IDH1 R132H inh: 0.2

What do the screens show for `COc1ccc(-c2ccc([C@H]3[C@@H](C#N)N(C(=O)C4CC4)[C@@H]3CO)cc2)cc1`?
KDM4C inh: -3.7; T cruzi growth-1: 105.6*; T cruzi growth-2: 61.0; T cruzi growth-3: 55.6; 3T3 cytotox: -7.2; 3T3 cytotox 2: 37.3*

How did Cc1ccccc1-c1ccc([C@H]2[C@H]3CN(C(=O)c4cccnc4)CCCCN3[C@H]2CO)cc1 do in these assays?
KDM4C inh: -0.1; T cruzi growth-1: 36.3

Results for C[C@H](CO)N1C[C@H](C)[C@H](CN(C)C(=O)C2CCCCC2)OCCCC[C@H](C)Oc2ccc(NC(=O)Nc3cccc4ccccc34)cc2C1=O ?
KDM4C inh: 13.6; IDH1 R132H inh: 1.1; T cruzi growth-1: 120.7*; T cruzi growth-2: 105.2*; T cruzi growth-3: 54.0; 3T3 cytotox: -16.8; 3T3 cytotox 2: -8.5

How did Cc1ccc(S(=O)(=O)N[C@@H]2CC[C@H](CC(=O)O)O[C@H]2CO)cc1 do in these assays?
KDM4C inh: 0.1; IDH1 R132H inh: -0.1; T cruzi growth-1: 8.5

What do the screens show for `CC(C)NC(=O)N(C)C[C@H]1Oc2cc(C#Cc3cccc(F)c3)ccc2S(=O)(=O)N([C@@H](C)CO)C[C@@H]1C`?
KDM4C inh: -2.2; IDH1 R132H inh: 0.0; T cruzi growth-1: 116.0*; T cruzi growth-2: 99.4*; T cruzi growth-3: 58.5; 3T3 cytotox: 22.1; 3T3 cytotox 2: 44.7*

What do the screens show for `C[C@H](CO)N1C[C@H](C)[C@@H](CN(C)Cc2cccnc2)Oc2cc(Br)ccc2S1(=O)=O`?
KDM4C inh: 14.4; T cruzi growth-1: 111.1*; T cruzi growth-2: 92.5; T cruzi growth-3: 66.9; 3T3 cytotox: -4.9; 3T3 cytotox 2: 39.5*

How did CC(C)C#Cc1ccc([C@H]2[C@@H](C#N)N(C(=O)c3cccc(F)c3)[C@@H]2CO)cc1 do in these assays?
KDM4C inh: 1.0; T cruzi growth-1: 97.8*; T cruzi growth-2: 99.4*; T cruzi growth-3: 107.9*; 3T3 cytotox: 3.9; 3T3 cytotox 2: 38.3

How did C[C@@H]1CN([C@H](C)CO)S(=O)(=O)c2ccc(C3=CCCC3)cc2O[C@H]1CN(C)Cc1cccnc1 do in these assays?
KDM4C inh: -0.2; IDH1 R132H inh: 18.5; T cruzi growth-1: 100.9*; T cruzi growth-2: 93.0; T cruzi growth-3: 76.5; 3T3 cytotox: inconclusive; 3T3 cytotox 2: 35.6*

What do the screens show for `CO[C@H]1CN(C)C(=O)c2ccc(NC(=O)c3ccc4c(c3)OCO4)cc2OC[C@@H](C)N(CCC(F)(F)F)C[C@H]1C`?
KDM4C inh: -0.1; IDH1 R132H inh: 0.6; T cruzi growth-1: 54.5

What do the screens show for `C/C=C/c1ccc2c(c1)O[C@@H](CN(C)C(=O)C1CCCCC1)[C@@H](C)CN([C@H](C)CO)S2(=O)=O`?
KDM4C inh: -0.5

What do the screens show for `C[C@H]1CCCCO[C@@H](CN(C)C(=O)Nc2ccccc2)[C@@H](C)CN([C@@H](C)CO)C(=O)c2cc(NC(=O)Cc3ccccc3)ccc2O1`?
KDM4C inh: 0.1; IDH1 R132H inh: 2.6; T cruzi growth-1: 27.1

Results for O=C(CN1CCOCC1)NCC[C@H]1CC[C@H](NS(=O)(=O)c2ccc(Cl)cc2)[C@@H](CO)O1 ?
KDM4C inh: -0.4; IDH1 R132H inh: 0.3; T cruzi growth-1: -52.3

Results for C[C@@H]1CN([C@H](C)CO)S(=O)(=O)c2ccc(C#Cc3ccccn3)cc2O[C@@H]1CN(C)Cc1cccc(F)c1 ?
KDM4C inh: 1.5; IDH1 R132H inh: -0.6; T cruzi growth-1: 121.6*; T cruzi growth-2: 105.4*; T cruzi growth-3: 85.9; 3T3 cytotox: 25.1; 3T3 cytotox 2: 69.6*

Results for OC[C@H]1[C@H](c2ccc(-c3ccccc3F)cc2)[C@@H]2CN(Cc3cccnc3)CCCCN12 ?
KDM4C inh: -1.5; T cruzi growth-1: 32.7

Results for C[C@H](CO)N1C[C@H](C)[C@H](CN(C)C(=O)NC2CCCCC2)OCCCC[C@H](C)Oc2ccc(NS(=O)(=O)c3ccc(F)cc3)cc2C1=O ?
KDM4C inh: -0.2; T cruzi growth-1: 27.2

What do the screens show for `COc1ccc(S(=O)(=O)Nc2ccc3c(c2)C(=O)N([C@@H](C)CO)C[C@H](C)[C@H](CN(C)C(=O)c2ccncc2)OCCCC[C@@H](C)O3)cc1`?
KDM4C inh: 4.5; IDH1 R132H inh: 1.3; T cruzi growth-1: 22.6

Results for COCC(=O)N(C)C[C@@H]1Oc2cc(-c3cncnc3)ccc2S(=O)(=O)N([C@@H](C)CO)C[C@@H]1C ?
KDM4C inh: 0.4; IDH1 R132H inh: -0.3; T cruzi growth-1: 30.8

Results for Cc1ccc(S(=O)(=O)N(C)C[C@H]2Oc3c(NC(=O)Nc4cccc5ccccc45)cccc3C(=O)N([C@H](C)CO)C[C@H]2C)cc1 ?
KDM4C inh: 6.9; IDH1 R132H inh: -0.7

How did C[C@@H]1CN([C@@H](C)CO)C(=O)Cc2cc(N(C)C)ccc2O[C@H]1CN(C)Cc1ccc(Cl)c(Cl)c1 do in these assays?
KDM4C inh: 8.1; IDH1 R132H inh: -0.6; T cruzi growth-1: 107.0*; T cruzi growth-2: 109.8*; T cruzi growth-3: 63.8; 3T3 cytotox: 11.0; 3T3 cytotox 2: 107.2*

How did CCC(=O)N(C)C[C@H]1[C@H](c2ccc(C3=CCCCC3)cc2)[C@@H](CO)N1C(=O)CC do in these assays?
KDM4C inh: 2.9; T cruzi growth-1: 29.1

Results for CN(C)C(=O)c1ccc(-c2ccccc2[C@@H]2[C@@H](C#N)N(C(=O)C3CC3)[C@H]2CO)cc1 ?
KDM4C inh: -0.4

Results for CCCNC(=O)N(C)C[C@H]1Oc2cc(-c3ccncc3)ccc2S(=O)(=O)N([C@@H](C)CO)C[C@@H]1C ?
KDM4C inh: -2.2; IDH1 R132H inh: 1.2; T cruzi growth-1: 96.7*; T cruzi growth-2: inconclusive; T cruzi growth-3: 12.5; 3T3 cytotox: -17.0; 3T3 cytotox 2: inconclusive

Results for CCN1[C@@H]2c3ccc(-c4ccccc4F)c(=O)n3C[C@@H]2[C@@H](CO)[C@@H]1C(=O)NC1CCC1 ?
KDM4C inh: 4.4; T cruzi growth-1: 33.6

Results for CCN(C(=O)CCc1nc(-c2ccccc2F)no1)c1cc(Cl)ccc1OC ?
IDH1 R132H inh: -0.4
